Reference: ChEMBL document CHEMBL4346727, “Synthesis and pharmacological evaluation of novel N-Mannich bases derived from 5,5-diphenyl and 5,5-di(propan-2-yl)imidazolidine-2,4-dione core” (Bioorg Med Chem Lett, 2019)
The source made the active and inactive calls. No cut-off for these calls is given here.

How the values were obtained:
[1] = system: Mus musculus; assay: Anticonvulsant activity in CD1 mouse assessed as protection against 32 mA current-induced seizure at 100 mg/kg, ip measured after 30 mins by 6 Hz psychomotor seizure test
[2] = system: Mus musculus; assay: Anticonvulsant activity in ip dosed CD1 mouse assessed as protection against 50 mA current-induced seizures; format: functional
Outline: (§1)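 Median effective doses were quantified in the maximal electroshock, subcutaneous pentylenetetrazole and 6 Hz tests after intraperitoneal dosing in mice or oral dosing in rats, at the time of peak effect. ED50 values are reported with ranges in parentheses.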

[3] = system: Rattus norvegicus; assay: Anticonvulsant activity in po dosed Sprague-Dawley rat assessed as time to peak effect on protection against 150 mA current-induced seizures; format: functional
Outline: as §1

[4] = system: Mus musculus; assay: Anticonvulsant activity in ip dosed CD1 mouse assessed as protection against subcutaneous pentylenetetrazole-induced seizures; format: functional
Outline: as §1

[5] = Protection index, ratio of TD50 for neurotoxicity in po dosed Sprague-Dawley rat by rotarod test to ED50 for anticonvulsant activity in po dosed Sprague-Dawley rat by maximal electroshock seizure test; format: toxicity, organism-based; conditions: in vivo, read-out: Ratio TD50/ED50
[6] = Neurotoxicity in ip dosed CD1 mouse model by rotarod test; format: toxicity, organism-based; conditions: in vivo
[7] = Protection index, ratio of TD50 for neurotoxicity in ip dosed CD1 mouse by rotarod test to ED50 for anticonvulsant activity in ip dosed CD1 mouse by maximal electroshock seizure test; format: toxicity, organism-based; conditions: in vivo, read-out: Ratio TD50/ED50
[8] = Neurotoxicity in Sprague-Dawley rat at 30 mg/kg, po measured after 15 mins by rotarod test; format: toxicity, organism-based; conditions: in vivo, 0.25 h
Outline: (§2)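 Rats given one oral dose of 30 mg/kg and tested on the rotarod at 0.25, 0.5, 1, 2, 4 and 6 h.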

[9] = Neurotoxicity in Sprague-Dawley rat at 30 mg/kg, po measured after 2 hr by rotarod test; format: toxicity, organism-based; conditions: in vivo
Outline: as §2

[10] = system: Mus musculus; assay: Anticonvulsant activity in ip dosed CD1 mouse assessed as time to peak effect on protection against 32 mA current-induced seizure by 6 Hz psychomotor seizure test; format: functional
Outline: as §1

[11] = system: Mus musculus; assay: Anticonvulsant activity in ip dosed CD1 mouse assessed as protection against 32 mA current-induced seizure by 6 Hz psychomotor seizure test; format: functional
Outline: as §1

[12] = Neurotoxicity in CD1 mouse at 50 mg/kg, ip measured after 15 mins by rotarod test; conditions: in vivo, 0.25 h
[13] = system: Rattus norvegicus; assay: Anticonvulsant activity in po dosed Sprague-Dawley rat assessed as time to peak effect on protection against subcutaneous pentylenetetrazole-induced seizures; format: functional
[14] = system: Rattus norvegicus; assay: Anticonvulsant activity in po dosed Sprague-Dawley rat assessed as protection against subcutaneous pentylenetetrazole-induced seizures; format: functional
[15] = system: Mus musculus; assay: Anticonvulsant activity in ip dosed CD1 mouse assessed as time to peak effect on protection against 50 mA current-induced seizures; format: functional
Outline: as §1

[16] = Neurotoxicity in ip dosed CD1 mouse and measured after 0.5 hrs by rotarod test; format: toxicity, organism-based; conditions: in vivo
Outline: (§3)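 Mice dosed intraperitoneally at 30, 100 and 300 mg/kg, then tested on the rotarod at 0.5 h and 4 h. The value recorded is the minimum dose at which neurotoxicity appeared. A dash means no neurotoxicity at the top dose of 300 mg/kg.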

[17] = Neurotoxicity in CD1 mouse at 50 mg/kg, ip measured after 2 hrs by rotarod test; conditions: in vivo
[18] = Neurotoxicity in Sprague-Dawley rat at 30 mg/kg, po measured after 4 hr by rotarod test; format: toxicity, organism-based; conditions: in vivo
Outline: as §2

[19] = Neurotoxicity in Sprague-Dawley rat at 30 mg/kg, po measured after 1 hr by rotarod test; format: toxicity, organism-based; conditions: in vivo
Outline: as §2

[20] = Neurotoxicity in CD1 mouse at 25 mg/kg, ip measured after 30 mins by rotarod test; conditions: in vivo, 0.5 h
[21] = Neurotoxicity in ip dosed CD1 mouse and measured after 4 hrs by rotarod test; format: toxicity, organism-based; conditions: in vivo
Outline: as §3

[22] = system: Mus musculus; assay: Antiallodynic activity in CD1 mouse assessed as reduction in oxaliplatin-induced neuropathic pain in early phase by measuring paw withdrawal force at 11 mg/kg, ip measured after 3 hrs by Von Frey test relative to untreated control; format: functional; design: scale not given: the % may be the effect or the level left
[23] = system: Mus musculus; assay: Anticonvulsant activity in CD1 mouse assessed as protection against 32 mA current-induced seizure at 100 mg/kg, ip measured after 2 hrs by 6 Hz psychomotor seizure test
[24] = Neurotoxicity in po dosed Sprague-Dawley rat assessed as time to peak effect by rotarod test; format: toxicity, organism-based; conditions: in vivo
[25] = system: Mus musculus; assay: Antiallodynic activity in CD1 mouse assessed as reduction in oxaliplatin-induced neuropathic pain in late phase by measuring paw withdrawal force at 11 mg/kg, ip measured after 7 days by Von Frey test relative to untreated control; format: functional; design: scale not given: the % may be the effect or the level left

CN1CCN(CN2C(=O)NC(c3ccccc3)(c3ccccc3)C2=O)CC1
Activity [1]: Active
ED50 [2]: 11.1 mg/kg
Time [3]: 2 h
ED50 [4]: > 80 mg/kg
selectivity ratio [5]: > 13
TD50 [6]: 75.5 mg/kg
selectivity ratio [7]: 6.78
Activity [8]: Non-Toxic
Activity [9]: Non-Toxic
Time [10]: 1 h
ED50 [11]: 12.2 mg/kg
Activity [12]: Non-Toxic
Time [13]: 2 h
ED50 [14]: > 250 mg/kg
Time [15]: 4 h
minimal neurotoxic dose [16]: 100 mg/kg
Activity [17]: Non-Toxic
Activity [18]: Non-Toxic
Activity [19]: Non-Toxic
Activity [20]: Non-Toxic
MTC [21]: 100 mg/kg
Activity [22]: 53%
Activity [23]: Active
Time [24]: 2 h
Activity [25]: 61%
